Usually inhibition stands for how much of the control response was suppressed. Read a high inhibition as a response far below the control. By pIC50 is commonly meant the negative decadic logarithm of the IC50, by convention in mol/L. A higher pIC50 goes with a small IC50.

Assay [1] concerns the target T1, Beta-secretase 1 (Homo sapiens, UniProt P56817). Put plainly: Inhibition of BACE-1 (unknown origin) at 10 uM by FRET assay relative to control. In outline:
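FRET-based BACE-1 activity kit used per the kit protocol, except total reaction volume was cut to […]. Each compound tested at a single concentration of 10 µM. Result given as percent inhibition of BACE-1 activity, from two independent experiments.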

Assay [2] has as its target T1, Beta-secretase 1. Description: Inhibition of BACE-1 (unknown origin) by FRET assay. The essentials: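 BACE-1 FRET kit assay following the kit protocol, with total reaction volume reduced to […]. Compounds exceeding 50% inhibition at the single-point screen were retested across several concentrations. IC50 derived from linear regression parameters, reported as the mean of at least two experiments.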

Another assay has as its system HEK293. Put plainly: Cytotoxicity against HEK293 cells after 72 hrs by CellTiterGlo assay. Type of assay: cell-based. The settings on record: Homo sapiens, HEK293, 72 h. The essentials: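 HEK293 grown in DMEM with 10% FBS, 100 units/mL penicillin and 100 units/mL streptomycin at 37 °C, 5% CO2. Seeded at 1000 cells/well in 384-well format, then exposed to test agents from a top working level of […], serially diluted threefold ten more times. Staurosporine positive control. After 72 h, CellTiter Glo reagent (10%) added and ATP luminescence read. IC50 taken from log dose–viability curves.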
(ATP-based viability assays read luminescence as a measure of living cells.)

pIC50: −log10 of the molar value. Some results are limits rather than exact numbers.

T1 sequence (P56817 whole entry): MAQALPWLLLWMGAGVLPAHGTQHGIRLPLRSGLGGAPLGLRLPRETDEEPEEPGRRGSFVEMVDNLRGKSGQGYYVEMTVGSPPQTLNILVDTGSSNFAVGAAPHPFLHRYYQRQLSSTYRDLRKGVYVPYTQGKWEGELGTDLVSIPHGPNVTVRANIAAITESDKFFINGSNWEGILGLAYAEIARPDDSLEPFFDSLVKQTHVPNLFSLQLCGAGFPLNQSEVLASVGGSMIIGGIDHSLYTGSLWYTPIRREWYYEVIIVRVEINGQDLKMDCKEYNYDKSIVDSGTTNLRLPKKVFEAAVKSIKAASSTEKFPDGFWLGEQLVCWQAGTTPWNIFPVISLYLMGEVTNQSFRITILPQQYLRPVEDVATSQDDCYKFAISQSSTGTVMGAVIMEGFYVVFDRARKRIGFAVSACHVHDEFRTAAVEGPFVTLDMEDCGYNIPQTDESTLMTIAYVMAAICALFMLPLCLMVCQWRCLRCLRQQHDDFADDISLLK

For the compound `O=C(NCc1cccnc1)c1c[nH]c2ccc(S(=O)(=O)Nc3cccc(C(F)(F)F)c3)cc2c1=O`, the inhibition against Beta-secretase 1 [1] worked out at 35.7%.

On to `O=C(NCc1ccc(F)cc1)c1c[nH]c2ccc(S(=O)(=O)Nc3cccc(C(F)(F)F)c3)cc2c1=O`, for which the inhibition on Beta-secretase 1 [1] turned out to be 30.4%.

With `Cc1ccccc1-c1ccc2[nH]cc(C(=O)NCc3cccc(F)c3)c(=O)c2c1`, the inhibition against Beta-secretase 1 [1] was 12.3%.

Regarding `Cc1ccccc1-c1ccc2[nH]cc(C(=O)NC3CCCCC3)c(=O)c2c1`, at Beta-secretase 1 [1], the inhibition was found to be 77.8%. Moreover, the pIC50 on Beta-secretase 1 [2] is 4.94; in the assay with HEK293, less than 4.30.

At Beta-secretase 1 [1], `O=C(NCc1cccc(F)c1)c1c[nH]c2ccc(S(=O)(=O)Nc3cccc(C(F)(F)F)c3)cc2c1=O` had an inhibition of 84.6%. Further, the figures for the pIC50 at Beta-secretase 1 [2] and in the assay with HEK293 were 5.73 and less than 4.30, respectively.

For the compound `O=C(NCc1ccco1)c1c[nH]c2ccc(S(=O)(=O)Nc3cccc(C(F)(F)F)c3)cc2c1=O`, the inhibition on Beta-secretase 1 [1] turned out to be 71.1%. The negative logarithm of the IC50 (pIC50) was 5.79 at Beta-secretase 1 [2] and less than 4.30 with HEK293.

For the compound `O=C(NC1CCCCC1)c1c[nH]c2ccc(S(=O)(=O)Nc3cccc(C(F)(F)F)c3)cc2c1=O`, the inhibition on Beta-secretase 1 [1] was 65.6%. The negative-log IC50 (pIC50) was 5.14 on Beta-secretase 1 [2] and less than 4.30 with HEK293.

The compound `Cc1ccccc1-c1ccc2[nH]cc(C(=O)NCc3cccc(C(F)(F)F)c3)c(=O)c2c1` registered an inhibition on Beta-secretase 1 [1] of 67.4%. Besides, the pIC50 was 5.21 at Beta-secretase 1 [2] and less than 4.30 in the assay on HEK293.

In the case of `COc1cccc(CNC(=O)c2c[nH]c3ccc(S(=O)(=O)Nc4cccc(C(F)(F)F)c4)cc3c2=O)c1`, the inhibition at Beta-secretase 1 [1] stood at 73.5%. Also, the negative logarithm of the IC50 (pIC50) against Beta-secretase 1 [2] is 5.66; in the assay on HEK293, less than 4.30.

As for `Cc1ccccc1-c1ccc2[nH]cc(C(=O)NCc3ccco3)c(=O)c2c1`, the inhibition at Beta-secretase 1 [1] was 32.9%.

With `COc1ccc(CNC(=O)c2c[nH]c3ccc(S(=O)(=O)Nc4cccc(C(F)(F)F)c4)cc3c2=O)cc1`, on Beta-secretase 1 [1], the inhibition is 50.4%. Further, the negative-log IC50 (pIC50) against Beta-secretase 1 [2] is 5.15; with HEK293, less than 4.30.

`Cc1ccccc1-c1ccc2[nH]cc(C(=O)NCc3ccc(C(F)(F)F)cc3)c(=O)c2c1`: the inhibition against Beta-secretase 1 [1] turned out to be 38.1%.

As for `CN[C@@H]1C[C@H]2O[C@@](C)([C@@H]1OC)n1c3ccccc3c3c4c(c5c6ccccc6n2c5c31)C(=O)NC4` [STAUROSPORINE], in the assay on HEK293, the pIC50 is 7.25.

`Cc1ccccc1-c1ccc2[nH]cc(C(=O)NCc3cccnc3)c(=O)c2c1` had an inhibition against Beta-secretase 1 [1] of 10.2%.

As for `O=C(NCc1ccc2c(c1)OCO2)c1c[nH]c2ccccc2c1=O`, the inhibition on Beta-secretase 1 [1] was found to be 11.3%.

Take `Cc1ccccc1-c1ccc2[nH]cc(C(=O)NCc3cccc(Br)c3)c(=O)c2c1`: on Beta-secretase 1 [1], the inhibition was determined as 77.6%. The pIC50 against Beta-secretase 1 [2] is 5.72; with HEK293, less than 4.30.
